In PMC5161678 (Clinical cancer research : an official journal of the …, 2016):
pIC50: −log10 of the molar value.

Key:
[1] = tested on: CSF-1R; details: CSF-1R in vitro; cited from earlier work
[2] = tested on: nurse-like cells (NLC); assay: NLC generation and survival in CLL patient PBMC cultures; type: cell-based, human; details: pacritinib 1 μM; for NLC survival: CLL PBMC cultured 7–10 days, ruxolitinib 5 μM; for NLC survival / intact NLC by morphology: fedratinib 5 μM; for intact NLC by morphology: established NLC cultures treated for 24 hours
Summary of the method: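 PBMC from CLL patients not on therapy were plated at 3–5 × 10^6 cells/mL in RPMI with 10% FBS at 37°C, 5% CO2 for 7–10 days, then given test compound or DMSO vehicle. NLC were counted by morphology in five high-power fields or as high forward/side-scatter events by flow cytometry. Viability was read by annexin V/PI. For some cultures, CLL cells were gently removed before treatment.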

[3] = tested on: lymphoma; details: cited from earlier work
[4] = molecular target: T1, CSF-1R (Homo sapiens, UniProt P07333); assay: in vitro radiometric kinase assay; type: biochemical
T1 sequence (P07333 20-972): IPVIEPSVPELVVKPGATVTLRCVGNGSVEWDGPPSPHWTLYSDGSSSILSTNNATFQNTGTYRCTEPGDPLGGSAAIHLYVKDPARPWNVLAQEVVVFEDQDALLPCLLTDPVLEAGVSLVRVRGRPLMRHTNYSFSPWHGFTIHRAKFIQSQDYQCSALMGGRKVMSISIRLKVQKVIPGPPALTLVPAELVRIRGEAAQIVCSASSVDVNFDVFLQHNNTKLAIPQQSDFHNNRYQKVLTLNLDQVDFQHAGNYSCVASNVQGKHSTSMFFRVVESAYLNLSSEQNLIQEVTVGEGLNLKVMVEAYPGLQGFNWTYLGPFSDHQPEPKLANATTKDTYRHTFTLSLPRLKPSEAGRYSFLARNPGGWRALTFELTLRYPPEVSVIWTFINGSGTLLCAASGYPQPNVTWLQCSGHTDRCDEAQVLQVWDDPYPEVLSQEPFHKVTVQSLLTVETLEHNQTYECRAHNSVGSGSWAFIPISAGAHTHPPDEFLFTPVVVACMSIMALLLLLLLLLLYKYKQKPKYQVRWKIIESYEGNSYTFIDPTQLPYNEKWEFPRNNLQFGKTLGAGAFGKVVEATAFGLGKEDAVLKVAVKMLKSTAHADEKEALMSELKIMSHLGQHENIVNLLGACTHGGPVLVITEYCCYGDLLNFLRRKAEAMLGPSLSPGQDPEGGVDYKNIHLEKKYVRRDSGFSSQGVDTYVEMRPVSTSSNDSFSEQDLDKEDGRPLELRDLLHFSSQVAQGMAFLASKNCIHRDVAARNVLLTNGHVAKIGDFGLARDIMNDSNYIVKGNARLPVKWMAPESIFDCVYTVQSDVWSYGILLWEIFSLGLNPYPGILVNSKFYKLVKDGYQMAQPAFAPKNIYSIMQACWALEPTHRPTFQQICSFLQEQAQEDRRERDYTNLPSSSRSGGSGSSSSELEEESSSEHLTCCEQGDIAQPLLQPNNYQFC

[5] = tested on: monocyte-derived macrophages; assay: monocyte and monocyte-derived macrophage viability; type: cell-based, human
[6] = molecular target: T1, CSF-1R; assay: CSF-1R phosphorylation sandwich ELISA in CSF-1 treated monocytes; type: cell-based; details: recombinant CSF-1 10 ng/mL, 5 minutes, fedratinib 5 μM, pacritinib 1 μM
[7] = tested on: CD5+CD19+ CLL B-cells; assay: CLL B-cell viability by Annexin V/PI staining in NLC cocultures; type: cell-based, human; details: for CLL viability: long-term NLC/CLL cocultures, ruxolitinib 5 μM, fedratinib 5 μM, pacritinib 1 μM
[8] = tested on: ERK and AKT; assay: ERK and AKT phosphorylation in CSF-1 treated monocytes; type: cell-based, human; details: pacritinib
Summary of the method: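 Healthy-donor monocytes were CD14 bead-selected from PBMC, cultured overnight, then stimulated 5 min with recombinant human CSF-1 (10 ng/mL) plus test compound or DMSO vehicle. Lysis buffer: Tris pH 7.5, EDTA, NaCl, NP-40, deoxycholate, SDS and protease/phosphatase inhibitors. SDS-PAGE on 5–12% gradient gels, PVDF transfer, 1 h milk block. Probed for total and pT308/pS473 AKT, and total and pT202/Y204 ERK1/2.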

[9] = in vivo; cited from earlier work

pIC50 [4]	IC50 (in words) ([4]; CSF-1R)	Structure (SMILES)	pIC50 [1]	NLC survival [2]	tolerability ([3]; patients with lymphoma)	clinical activity ([3]; various NHL, including CLL)	viable NLC by annexin V/PI staining ([2]; CLL cells removed from established NLC cultures, 24 hours)	intact NLC by morphology [2]	monocyte and monocyte-derived macrophage viability ([5]; CSF-1-treated monocytes, clinically achievable concentrations)	signs of apoptotic cell death ([5]; pacritinib-treated macrophages)	total CSF-1R phosphorylation [6]	CLL viability [7]	induction of apoptosis in CLL samples ([7]; paired CLL samples, ibrutinib 1 uM or pacritinib 1 uM)	downstream phosphorylation of ERK and AKT [8]	clinically achievable concentrations [9]
–	–	N#CC[C@H](C1CCCC1)n1cc(-c2ncnc3[nH]ccc23)cn1 [ruxolitinib]	~6.00	modest	–	–	–	–	–	–	–	–	–	–	–
> 7.30	low nanomolar range	C1=C/COCc2cc(ccc2OCCN2CCCC2)Nc2nccc(n2)-c2cccc(c2)COC/1 [pacritinib]	–	significant, and near total, loss	well tolerated	clinical activity	viable NLC were no longer identified	rarely observed	significantly impaired	caspase 3 activation, loss of mitochondrial membrane potential, and changes in cell morphology	significantly reduced	significantly reduced	significant increase	significantly impaired	–
–	–	Cc1cnc(Nc2ccc(OCCN3CCCC3)cc2)nc1Nc1cccc(S(=O)(=O)NC(C)(C)C)c1 [fedratinib]	< 6.00	significant, and near total, loss	–	–	–	rarely observed	–	–	significantly reduced	significantly reduced	–	–	1 to 5 µM
